Data as given in ChEMBL document CHEMBL3045828, “An efficient method for the purification and characterization of nematicidal azadirachtins A, B, and H, using MPLC and ESIMS” (J Agric Food Chem, 2003).
Converted amounts (≈) assume the structure as drawn.

Tests used:
Rhizoctonia solani [1] = assay: Fungicidal activity against Rhizoctonia solani assessed as mycelial growth inhibition applied as 20% powdery concentrate; type: functional; conditions: read-out: ED50 (the source's name)
Outline: (§1)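 Poisoned food technique on potato-dextrose-agar. Fungi kept on PDA slants at 25 °C and subcultured before testing. A stock in acetone (65 mg/4 mL) was diluted into PDA to about 500, 250, 100, 25 and 5 mg/L; acetone was the control. A 5-mm fungal disk was placed centrally, 2 dishes per treatment, 26 (±2) °C until control growth was nearly complete (2-3 days). Colony diameter was measured in three directions, and % and corrected inhibition were calculated.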

Caenorhabditis elegans [2] = assay: Nematicidal activity against Caenorhabditis elegans assessed as mortality applied as 20% powdery concentrate after 24 hr; type: functional
Outline: (§2)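 C. elegans grown on NG agar carrying E. coli. 15-20 worms in 48 µL saline per well, 3 wells per treatment, plus 2 µL 50% DMSO with or without test material (200 ppm). Plates covered and kept in a humid chamber. Dead nematodes counted microscopically at 2, 4, 6 and 24 h.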

Rotylenchulus reniformis [3] = assay: Nematicidal activity against fourth-stage juvenile of Rotylenchulus reniformis (reniform nematode) assessed as juvenile immobility applied as 20% powdery concentrate after 72 hr by stereoscopic binocular microscopic analysis; type: functional, organism-based
Outline: (§3)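 Juveniles came from a single-egg-mass culture maintained on cowpea in sterilized soil-sand. Exposed in Petri dishes, 3 per treatment, with water plus ethanol as control. Immobility scored by stereomicroscope at 72 h. Revival test: 48 h in distilled water, and revived juveniles were subtracted. Mortality was Abbott-corrected, with LC50 in ppm.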

Athelia rolfsii [4] = assay: Fungicidal activity against Athelia rolfsii assessed as mycelial growth inhibition; type: functional; conditions: Agroathelia rolfsii; read-out: ED50 (the source's name); outline: as §1
Rotylenchulus reniformis [5] = assay: Nematicidal activity against fourth-stage juvenile of Rotylenchulus reniformis (reniform nematode) assessed as juvenile immobility applied as 60% powdery concentrate after 72 hr by stereoscopic binocular microscopic analysis; type: functional, organism-based; outline: as §3
Rhizoctonia solani [6] = assay: Fungicidal activity against Rhizoctonia solani assessed as mycelial growth inhibition applied as 60% powdery concentrate; type: functional; conditions: read-out: ED50 (the source's name); outline: as §1
Rhizoctonia solani [7] = assay: Fungicidal activity against Rhizoctonia solani assessed as mycelial growth inhibition applied as 90% powdery concentrate; type: functional; conditions: read-out: ED50 (the source's name); outline: as §1
Caenorhabditis elegans [8] = assay: Nematicidal activity against Caenorhabditis elegans assessed as mortality at 200 ppm after 24 hr; type: functional; outline: as §2
Rotylenchulus reniformis [9] = assay: Nematicidal activity against fourth-stage juvenile of Rotylenchulus reniformis (reniform nematode) assessed as juvenile immobility applied as 90% powdery concentrate after 72 hr by stereoscopic binocular microscopic analysis; type: functional, organism-based; outline: as §3
Athelia rolfsii [10] = assay: Fungicidal activity against Athelia rolfsii assessed as mycelial growth inhibition applied as 20% powdery concentrate; type: functional; conditions: Agroathelia rolfsii; read-out: ED50 (the source's name); outline: as §1
Athelia rolfsii [11] = assay: Fungicidal activity against Athelia rolfsii assessed as mycelial growth inhibition applied as 60% powdery concentrate; type: functional; conditions: Agroathelia rolfsii; read-out: ED50 (the source's name); outline: as §1
Rotylenchulus reniformis [12] = assay: Nematicidal activity against fourth-stage juvenile of Rotylenchulus reniformis (reniform nematode) assessed as juvenile immobility after 72 hr by stereoscopic binocular microscopic analysis; type: functional, organism-based; outline: as §3
Rhizoctonia solani [13] = assay: Fungicidal activity against Rhizoctonia solani assessed as mycelial growth inhibition; type: functional; conditions: read-out: ED50 (the source's name); outline: as §1

Structure (SMILES)	EC50 (Rhizoctonia solani [1])	mortality (Caenorhabditis elegans [2])	EC50 (Rotylenchulus reniformis [3])	EC50 (Athelia rolfsii [4])	EC50 (Rotylenchulus reniformis [5])	EC50 (Rhizoctonia solani [6])	EC50 (Rhizoctonia solani [7])	mortality at 200 ppm (Caenorhabditis elegans [8])	EC50 (Rotylenchulus reniformis [9])	EC50 (Athelia rolfsii [10])	EC50 (Athelia rolfsii [11])	EC50 (Rotylenchulus reniformis [12])	EC50 (Rhizoctonia solani [13])
C/C=C(\C)C(=O)O[C@H]1C[C@@H](OC(C)=O)[C@@]2(C(=O)OC)CO[C@H]3[C@@H](O)[C@@](C)([C@]45O[C@@]4(C)[C@@H]4C[C@H]5O[C@@H]5OC=C[C@@]54O)[C@H]4[C@]1(CO[C@]4(O)C(=O)OC)[C@@H]32 [AZADIRACHTIN A]	165 µg/mL (≈ 229 µM)	50%	193.9 ppm	93.6 µg/mL (≈ 130 µM)	151.9 ppm	132 µg/mL (≈ 183 µM)	105 µg/mL (≈ 145 µM)	56%	119.1 ppm	140 µg/mL (≈ 195 µM)	122 µg/mL (≈ 169 µM)		
C/C=C(\C)C(=O)O[C@@H]1C[C@H](O)[C@]23CO[C@H](C(=O)OC)[C@H]2[C@](C)([C@]24O[C@@]2(C)[C@H]2C[C@@H]4O[C@@H]4OC=C[C@@]42O)[C@H](O)[C@@H]2OC[C@@]1(C(=O)OC)[C@H]23 [AZADIRACHTIN B]				76.2 µg/mL (≈ 115 µM)				64%				96.6 ppm	85.9 µg/mL (≈ 130 µM)
C/C=C(\C)C(=O)O[C@H]1C[C@@H](OC(C)=O)[C@@]2(C(=O)OC)CO[C@H]3[C@@H](O)[C@@](C)([C@]45O[C@@]4(C)[C@H]4C[C@@H]5O[C@@H]5OC=C[C@@]54O)[C@@H]4[C@H](O)OC[C@@]14[C@@H]32 [AZADIRACHTIN H]				43.9 µg/mL (≈ 66.2 µM)				65%				141.2 ppm	63.7 µg/mL (≈ 96.1 µM)
